Assay results: ChEMBL document CHEMBL4184153, “Optimization of a series of heterocycles as survival motor neuron gene transcription enhancers” (Bioorg Med Chem Lett, 2017)
Values after ≈ are worked out from the molar mass of the structure shown. Active and inactive are the calls of the source. The calls are words filed in the database; no cut-off is given here.

What was measured:
HEK293 [1] = test: Activation of SMN2 gene (unknown origin) transcription in HEK293 cells expressing SMN2-luc assessed as increase in SMN2 mRNA level at 0.1 to 50 uM after 24 hrs by luciferase reporter gene assay relative to control; assay type: cell-based
Method in brief: (§1)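 Luciferase reporter read-out of SMN2 expression; compounds tested at various concentrations (0.1 – 50 μM) against 0.1% DMSO controls. Dose-response curves fitted to give EC50 and percent maximum increase in SMN2 expression; values mean ± S.E.M.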

[2] = Activation of SMN2 gene (unknown origin) transcription in HEK293 cells expressing SMN2-luc assessed as increase in SMN2 mRNA level after 24 hrs by luciferase reporter gene assay; assay type: cell-based; conditions: HEK293, 24 h; method in brief: as §1
Homo sapiens [3] = species: Homo sapiens; test: Increase in SMN2 mRNA expression in SMA derived human fibroblasts assessed as increase in SMN protein aggregates (Gems)
[4] = Half life in mouse microsomes; assay type: ADME, Microsome
Mus musculus = test: Increase in life span of SMNdelta7 SMA mouse model assessed as median survival days at 20 mg/kg, ip, administered once daily beginning at PND2 (reference value: 6 days)
Homo sapiens [5] = species: Homo sapiens; test: Increase in SMN2 mRNA expression in SMA derived human fibroblasts assessed as increase in SMN protein level
HEK293 [6] = test: Activation of SMN2 gene (unknown origin) transcription in HEK293 cells expressing SMN2-luc assessed as increase in SMN2 mRNA level after 24 hrs by qRT-PCR analysis; assay type: cell-based
[7] = Aqueous solubility of the compound at pH 7.4; assay type: physicochemical; conditions: aqueous medium
HEK293 [8] = test: Activation of SMN1 gene (unknown origin) transcription in HEK293 cells assessed as increase in SMN1 exon 7 transcript level after 24 hrs by qRT-PCR analysis; assay type: cell-based
[9] = biological target: Survival motor neuron protein (Homo sapiens, UniProt Q16637); test: Stabilization of human SMN protein expressed in HEK293 cells expressing SMN2 promoter after 24 hrs by luciferase reporter gene assay; assay type: cell-based
Sequence of Survival motor neuron protein (Q16637 whole entry): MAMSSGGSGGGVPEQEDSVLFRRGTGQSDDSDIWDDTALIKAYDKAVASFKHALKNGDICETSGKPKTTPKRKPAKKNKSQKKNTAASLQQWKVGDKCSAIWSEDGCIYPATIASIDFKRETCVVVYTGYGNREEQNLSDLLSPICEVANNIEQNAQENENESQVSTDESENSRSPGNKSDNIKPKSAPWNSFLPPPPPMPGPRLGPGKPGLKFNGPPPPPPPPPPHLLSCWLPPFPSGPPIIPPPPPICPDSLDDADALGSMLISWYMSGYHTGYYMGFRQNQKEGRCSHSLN

Structure (SMILES) | Activity (HEK293 [1]) | Emax (HEK293 [1]) [%] | EC50 [2] [µM] | other results
COc1cc2c(c(OC)c1OC)C(c1cc(F)ccc1F)CC(=O)N2 (stereo not given) | inactive | – | – | –
COc1cc2c(c(OC)c1OC)C(c1cccc(Cl)c1Cl)CC(=O)N2 (stereo not given) | inactive | – | – | –
COc1cc2c(c(OC)c1OC)C(c1cc(Cl)ccc1F)CC(=O)N2 (stereo not given) | – | 150 | 12 | –
COc1cc2c(c(OC)c1OC)C(c1cc(C#N)ccc1F)NC(=O)N2 (stereo not given) | inactive | – | – | –
COc1cc2c(c(OC)c1OC)C(c1cc(Br)ccc1F)C(C)C(=O)N2 (mixture of isomers) | inactive | – | – | –
COc1ccccc1C1NC(=O)Nc2cc(OC)c(OC)c(OC)c21 (stereo not given) | inactive | – | – | –
COc1cc2c(c(OC)c1OC)C(c1cc(Cl)ccc1F)OC(C)C(=O)N2 (mixture of isomers) | – | 125 | 2.6 | –
COc1cc2c(c(OC)c1OC)C(c1cc(C(N)=O)ccc1F)CC(=O)N2 (stereo not given) | inactive | – | – | –
COc1cc2c(c(OC)c1OC)C(c1cccc(Br)c1)CC(=O)N2 (stereo not given) | inactive | – | – | –
COc1cc2c(c(OC)c1OC)C(c1cccc(F)c1)NC(=O)N2 (stereo not given) | – | 150 | 25 | –
CCCN1C(=O)Nc2cc(OC)c(OC)c(OC)c2C1c1cccc(Cl)c1 (stereo not given) | – | 100 | 5.2 | –
COc1cc2c(c(OC)c1OC)C(c1cc(Br)ccc1F)CC(=O)N2C (stereo not given) | inactive | – | – | –
COc1cc2c(c(OC)c1OC)C(c1ccc(Cl)c(Cl)c1)CC(=O)N2 (stereo not given) | inactive | – | – | –
COc1cc2c(c(OC)c1OC)C(c1cc(F)ccc1F)NC(=O)N2 (stereo not given) | – | 100 | 17 | –
COc1cc(Cl)ccc1C1NC(=O)Nc2cc(OC)c(OC)c(OC)c21 (stereo not given) | – | 200 | 7.8 | –
COc1cc2c(c(OC)c1OC)C(c1ccc(Cl)cc1Cl)CC(=O)N2 (stereo not given) | inactive | – | – | –
COc1cc2c(c(OC)c1OC)C(c1ccccc1F)N(C)C(=O)N2 (stereo not given) | – | 100 to 180 | 6 to 10 | –
COc1ccc(F)c(C2NC(=O)Nc3cc(OC)c(OC)c(OC)c32)c1 (stereo not given) | inactive | – | – | –
COc1cc2c(c(OC)c1OC)C(c1cc(C)ccc1F)NC(=O)N2 (stereo not given) | – | 125 | 4.3 | –
COc1cc2c(c(OC)c1OC)C(c1ccc(F)c(F)c1)CC(=O)N2 (stereo not given) | inactive | – | – | –
COc1cc2c(c(OC)c1OC)C(c1ccccc1F)CC(=O)N2 (stereo not given) | inactive | – | – | –

Structure (SMILES) | Activity (HEK293 [1]) | Emax (HEK293 [1]) [%] | EC50 [2] [µM] | other results
COc1cc2c(c(OC)c1OC)C(c1cc(Cl)ccc1F)NC(=O)N2 (racemic) | – | 263 | 4.1 | fold change (FC) (Homo sapiens [3]): 2; half-life [4]: 20 min; median survival (Mus musculus): 15 days; fold change (FC) (Homo sapiens [5]): 2; Activity (HEK293 [6]): Active; solubility [7]: 91 µM (≈ 33.4 µg/mL); Activity (HEK293 [8]): Active
COc1cc2c(c(OC)c1OC)C(c1cc(Cl)ccc1F)OCC(=O)N2C (stereo not given) | inactive | – | – | –
COc1cc2c(c(OC)c1OC)C(c1ccccc1Cl)NC(=O)N2 (stereo not given) | inactive | – | – | –
COc1cc2c(c(OC)c1OC)C(c1cc(-c3ccccc3)ccc1F)NC(=O)N2 (stereo not given) | inactive | – | – | –
COc1ccc(Cl)cc1C1NC(=O)Nc2cc(OC)c(OC)c(OC)c21 (stereo not given) | – | 225 | 3.6 | –
COc1cc2c(c(OC)c1OC)C(c1cc(Cl)ccc1F)OCC(=O)N2 (stereo not given) | – | 150 | 5.9 | half-life [4]: 3 min; solubility [7]: 58 µM (≈ 22.1 µg/mL)
COc1cc2c(c(OC)c1OC)C(c1ccc(Cl)cc1)NC(=O)N2 (stereo not given) | – | 150 | 6.6 | –
COc1cc2c(c(OC)c1OC)C(c1cc(C#N)ccc1F)CC(=O)N2 (stereo not given) | inactive | – | – | –
COc1cc2c(c(OC)c1OC)C(c1cc([N+](=O)[O-])ccc1F)CC(=O)N2 (stereo not given) | inactive | – | – | –
COc1cc2c(c(OC)c1)C(c1cc(Br)ccc1F)CC(=O)N2 (stereo not given) | inactive | – | – | –
COc1cc2c(c(OC)c1OC)C(c1cc(Cl)ccc1F)OC(=O)N2 (stereo not given) | – | 125 | – | –
COc1ccc2c(c1OC)C(c1cc(Br)ccc1F)CC(=O)N2 (stereo not given) | inactive | – | – | –
COc1ccc(C2NC(=O)Nc3cc(OC)c(OC)c(OC)c32)cc1 (stereo not given) | inactive | – | – | –
COc1cc2c(c(OC)c1OC)C(C)(c1cc(Cl)ccc1F)OCC(=O)N2 (stereo not given) | inactive | – | – | –
COc1cc2c(c(OC)c1OC)C(c1cc(Cl)ccc1F)=NCC(=O)N2 | – | 125 | 8.4 | –
COc1cccc(C2NC(=O)Nc3cc(OC)c(OC)c(OC)c32)c1 (stereo not given) | – | 100 | 18 | –
CC(C)c1cc(C(=O)Nc2ccc(F)c(Cl)c2)no1 | – | 242 | – | EC50 [9]: 1.8 µM
COc1cc2c(c(OC)c1OC)C(c1ccc(F)cc1)NC(=O)N2 (stereo not given) | – | 150 | 14 | –
COc1cc2c(c(OC)c1OC)C(c1ccc(Cl)cc1F)NC(=O)N2 (stereo not given) | – | 150 | 6.3 | –
COc1cc2c(c(OC)c1OC)C(c1cc(Br)ccc1F)CC(=O)N2 (stereo not given) | – | 186 | 8.3 | solubility [7]: < 1 µM
COc1cc2[nH]c(=O)nc(-c3cc(Cl)ccc3F)c2c(OC)c1OC | inactive | – | – | –
